# Assay outcomes as filed in PubChem BioAssay.
# Rows were chosen to be rich in hits. Some 2.1% of all compounds tested hit in one or more screens of this group.
# SUMO Mot1 rescue = blocks SUMOylation pathway, rescuing yeast Mot1-301 growth; AID 2716; growth rescue, % at 18.8 µM; S. cerevisiae Mot1-301 growth rescue, ATP luminescence, 38.5C; percent above DMSO median, 100 means doubled; hit rate 1% among 320,000;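 active = every valid replicate shows activation above 250% relative to neutral control wells; inactive = the rest, any valid replicate at or below 250%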;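 also: OY570 slx delta 5 strain wells were the positive control but not used for scaling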
# Efflux pump mplx = inhibitors of Candida antifungal efflux pumps expressed in yeast; S. cerevisiae Candida pump triplex, Nile Red efflux; inhibition, % at 10 µM; hit rate 0.44% among 330,000;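 active = plate passing quality check with inhibition over a set limit, or well fluorescence over plate mean plus 4 SD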;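 also: Nile Red retained in pooled yeast measured as flow cytometry median fluorescence; 0% = buffer negative control and 100% = Enniatin B positive control; higher means more Nile Red kept so more efflux inhibition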
# UCH37 DUB inh = inhibitors of human deubiquitinating enzyme UCH37 | purified proteasome/UCH37, Ub-AMC cleavage fluorescence | inhibition, % (test concentration not listed) | hit rate 0.33% among 330,000 | AID 588478;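 active = mean inhibition over replicate wells above about 20%, limit read from the data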;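 also: 0% = compound-free wells with enzyme and 100% = wells lacking proteasome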
# Target sequence (Q9Y5K5 whole entry, looked up): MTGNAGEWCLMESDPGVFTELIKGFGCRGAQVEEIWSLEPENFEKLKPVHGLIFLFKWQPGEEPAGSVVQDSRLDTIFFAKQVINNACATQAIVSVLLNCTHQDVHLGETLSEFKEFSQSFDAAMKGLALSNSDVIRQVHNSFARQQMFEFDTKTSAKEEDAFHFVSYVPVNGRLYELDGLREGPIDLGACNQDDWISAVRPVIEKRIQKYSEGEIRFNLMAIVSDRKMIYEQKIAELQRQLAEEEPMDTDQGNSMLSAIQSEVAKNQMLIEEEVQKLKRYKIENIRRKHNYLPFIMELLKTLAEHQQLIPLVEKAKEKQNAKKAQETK
#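 Material: Human UCH37 enzyme supplied as purified proteasome complex | Schedule: 30 min compound-proteasome preincubation then 25 min substrate reaction, room temperature | Detection: AMC fluorescence from Ub-AMC cleavage, excitation 355 nm, emission 460 nm | Benchmarks: Wells without proteasome as full block, compound-free enzyme plus substrate as uninhibited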
# ARNT-TACC3 inh = disrupts binding between human ARNT and TACC3 | Q9Y6A5 | AlphaScreen His-ARNT PAS-B/GST-TACC3 binding, luminescence; TACC3 fragment carries E629A point mutation | inhibition, % at 9.99 µM | hit rate 0.66% among 390,000;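 active = mean inhibition of replicates at least 50% and at least half of replicates each reaching 50%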;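 also: 0% = complete ARNT plus TACC3 wells and 100% = ARNT alone without TACC3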
# RTF Ca sens inh = cardiac RTF calcium desensitization; IANBD-labeled cardiac RTF, Ca2+ fluorescence; P19429+P45379; hit rate 0.12% among 340,000; inhibition, % at 7.15 µM;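 active = inhibition above the mean inhibition of all tested compounds plus 3 SD, cut at about 17% in these data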;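 also: assay run at fixed EC70 calcium of 1.6 mM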
# RTF Ca sens act = cardiac RTF calcium sensitization; IANBD-labeled TnC RTF fluorescence at EC20 calcium; 0% EC20 calcium, 100% full calcium; activation, % at 7.2 µM; hit rate 0.24% among 340,000; AID 493008;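 active = activation above the mean over all tested compounds plus 3 SD, cut at about 30% in these data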;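 also: rise in fluorescence read as greater calcium sensitivity of cardiac thin filaments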
# ARNT Alpha ctr-1 = counter-screen for ARNT/TACC3 inhibitors: AlphaScreen artifacts; shares compounds with ARNT-TACC3 inh; His-ARNT PASB-GST AlphaScreen artifact counter-screen, luminescence; AC50, µM (series often up to 68 µM), inactives show top-dose activity change, negative = signal decrease; hit rate 50% among 1,200; AID 651705;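 active = every separate test run was called active for a drop in luminescence, with AC50 within twice the top valid dose, actives reach about 71 µM in these data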
# ARNT Alpha ctr-2 = produces AlphaScreen artifacts in ARNT-TACC3 counter-screen; Dual-tagged His-ARNT PASB-GST AlphaScreen artifact counter-screen; hit rate 70% among 45; AC50, µM; shares compounds with ARNT-TACC3 inh;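 active = luminescence drop, with half-maximal potency fitted within twice the sample's top valid dose, cut at about 70 µM in these data; inactive = the rest, including signal moving the wrong way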
# Active calls of the source: *; i = inactive; x = no result shown; [ ] = another dose, or the depositor's remark.
SMILES,SUMO Mot1 rescue,Efflux pump mplx,UCH37 DUB inh,ARNT-TACC3 inh,RTF Ca sens inh,RTF Ca sens act,ARNT Alpha ctr-1,others
Nc1nc(-c2ccccn2)nc(N)c1Cc1ccc(Cl)cc1Cl,100.6,1.0,-1.5,57.1*,0.3,8.1,25.7µM*,ARNT Alpha ctr-2=11.6*
O=C(CNS(=O)(=O)c1ccc([N+](=O)[O-])cc1)N/N=C/c1ccc(O)cc1O,3.5,-0.1,x,62.7*,-8.6,2.8,-13.4%,
CCOc1ccc(-c2nnc(SCC(=O)N3CCN(c4ccccc4)CC3)o2)cc1,-11.5,-0.3,3.2,-2.3,-4.8,-12.7,x,
COc1cc(C(=O)NCc2nnc(SCC(=O)Nc3nccs3)o2)cc(OC)c1OC,-3.9,0.2,-1.4,69.5*,1.0,-1.0,-15.1%,
COc1cc(/C=N/Nc2nn3cnnc3c3ccccc23)ccc1O,5.4,-0.2,x,50.0*,-8.8,-0.4,-30.0%,
Cc1onc(-c2ccccc2)c1C(=O)NC(C)c1ccccc1 (centres undefined),-3.8,0.0,-2.1,-3.3,-2.7,2.8,x,
O=C(CSc1n[nH]c(-c2ccccn2)n1)Nc1ccc(F)cc1,-0.7,-0.1,2.3,69.8*,1.8,-1.0,10.6µM*,
O=C(Nc1ccc(N2CCN(C(=O)c3ccccc3F)CC2)cc1)c1ncn[nH]1,-13.1,0.2,-1.3,59.2*,-0.3,-1.9,-18.2%,
COc1cccc(C(=O)OCCN2CCOCC2)c1,-7.0,0.0,5.9,-4.0,-4.0,7.4,x,
C(=Nn1cnnc1)c1cccc2ccccc12,x,x,-5.6,x,x,x,x,
CC1CN(Cc2ccc(O)c3ncccc23)CC(C)O1 (centres undefined),x,x,x,x,x,x,4.69µM*,
O=C(CSc1n[nH]c(-c2ccccn2)n1)Nc1ccc(Cl)cc1,-1.4,0.0,x,67.7*,-7.7,2.9,32.2µM*,ARNT Alpha ctr-2=11.3*
CCOc1cc(C=NNC(=O)CSc2nncn2C)ccc1OCc1ccccc1,x,x,5.7,x,x,x,x,
COC(=O)C(CC#Cc1ccc2c(c1)[C@]1(C(=O)N2)[C@H](c2ccc(OCCO)cc2)N2[C@H](c3ccccc3)[C@H](c3ccccc3)OC(=O)[C@H]2[C@@H]1C(=O)N1CCCCCCC1)C(=O)OC,x,x,x,63.3*,x,x,-33.8%[38 µM],
Cc1cc(/C([O-])=C(/C(=S)Nc2ccccc2)[n+]2ccccc2)c(C)n1-c1ccccc1,68.9,0.1,8.6,20.7,1.0,-3.9,x,
CC(=NNc1nc(-c2ccccn2)nc2ccccc12)c1ccc(F)cc1,x,x,8.0,x,x,x,x,
CC1(C)S/C(=N/N=Cc2ccco2)NC1=O,x,x,13.5,x,x,x,x,
O=S(=O)(N[C@@H]1CCCN(Cc2ccc(OCCO)cc2)C1)c1cccc2cccnc12,x,x,x,80.3*,x,x,24.3µM*,
COCCN=c1scc(-c2cccs2)n1N=C(C)c1ccco1,x,x,7.6,x,x,x,x,
Clc1ccc(C=Nc2c(-c3ccc(Cl)cc3)nc3n2CCS3)cc1,x,x,6.8,x,x,x,x,
Cc1ccc(C(=O)Oc2ccc(/C=C3\C(=N)N4N=C(N5CCOCC5)SC4=NC3=O)cc2)cc1,4.2,0.2,2.0,56.3*,-6.3,-4.1,-27.0%,
O=C(CNCc1ccccn1)N1CCc2ccccc2C1,7.9,-0.1,-5.5,76.6*,4.0,3.4,17.1µM*,
CN(C)S(=O)(=O)N1C(=O)c2ccccc2C1=O,-3.5,-0.1,5.0,-14.9,-9.6,-1.7,x,
Oc1ccc(/C=N/Nc2ncc(Br)cn2)c(O)c1,1.2,0.0,x,56.9*,-6.1,-4.2,30µM*,
COc1cc(/C=N/NC(=O)CCN2CCN(c3ccccc3)CC2)cc(OC)c1OC,1.1,0.2,x,37.9*,-13.8,-3.2,56.3µM*,
CC(=O)c1cc(NC(=O)c2ccc([N+](=O)[O-])cc2)c(=O)oc1C,586.2,0.0,1.9,17.0,-23.9,9.1,x,
COc1cc(C=NNC(=O)CN(Cc2ccco2)S(=O)(=O)c2ccccc2)ccc1O,x,x,1.5,x,x,x,x,
Cc1ccc(C=Nc2sc(Cc3ccccc3)c(C)c2C(N)=O)o1,x,x,-19.3,x,x,x,x,
